pKi: −log10 of the molar value.
What was measured:
[1] = molecular target: T1, Gamma-aminobutyric acid receptor subunit alpha-5 (Homo sapiens) (UniProt P31644); assay: Binding selectivity for human gamma-aminobutyric-acid A receptor alpha-5 over GABA A alpha1,alpha2 and alpha-3 receptors
T1 sequence (whole entry): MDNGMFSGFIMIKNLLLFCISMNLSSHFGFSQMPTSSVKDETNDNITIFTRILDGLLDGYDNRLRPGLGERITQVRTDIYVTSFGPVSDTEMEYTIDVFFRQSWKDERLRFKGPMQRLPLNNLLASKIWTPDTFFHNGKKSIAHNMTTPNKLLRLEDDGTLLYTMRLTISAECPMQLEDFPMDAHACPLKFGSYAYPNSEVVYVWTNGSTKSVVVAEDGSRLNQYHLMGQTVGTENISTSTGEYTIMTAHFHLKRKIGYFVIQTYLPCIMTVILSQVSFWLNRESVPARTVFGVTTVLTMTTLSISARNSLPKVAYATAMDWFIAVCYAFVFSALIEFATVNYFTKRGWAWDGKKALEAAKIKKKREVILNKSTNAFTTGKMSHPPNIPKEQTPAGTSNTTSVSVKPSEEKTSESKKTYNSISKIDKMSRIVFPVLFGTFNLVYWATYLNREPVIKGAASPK

[2] = molecular target: GABA-A receptor; alpha-5/beta-3/gamma-2 (Homo sapiens) (UniProt P18507+P28472+P31644); assay: Efficacy for GABA-A receptor alpha-5-beta-3-gamma-2 subunits expressed in Xenopus laevis oocytes by two-electrode voltage clamp recording; type: cell-based; settings: Oocyte
Summary of the method: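 Two-electrode voltage clamp on Xenopus laevis oocytes injected with human α5β3γ2 cDNA, recorded 2-4 days after injection. Expression checked with 3 mM GABA; oocytes with currents <0.3 μA rejected. A GABA EC20 was determined per oocyte. Compound applied at a single concentration near 100× Ki. Efficacy (%) = (current with compound/control EC20 current × 100) − 100.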

[3] = molecular target: T2, GABA-A receptor; alpha-1/beta-3/gamma-2 (Homo sapiens, UniProt P14867+P18507+P28472); assay: Binding affinity to human gamma-aminobutyric-acid A receptor alpha-1-beta-3-gamma-2, determined using [3H]-Ro- 15-1788 radioligand; type: protein-complex assay
T2 sequence (P14867 whole entry): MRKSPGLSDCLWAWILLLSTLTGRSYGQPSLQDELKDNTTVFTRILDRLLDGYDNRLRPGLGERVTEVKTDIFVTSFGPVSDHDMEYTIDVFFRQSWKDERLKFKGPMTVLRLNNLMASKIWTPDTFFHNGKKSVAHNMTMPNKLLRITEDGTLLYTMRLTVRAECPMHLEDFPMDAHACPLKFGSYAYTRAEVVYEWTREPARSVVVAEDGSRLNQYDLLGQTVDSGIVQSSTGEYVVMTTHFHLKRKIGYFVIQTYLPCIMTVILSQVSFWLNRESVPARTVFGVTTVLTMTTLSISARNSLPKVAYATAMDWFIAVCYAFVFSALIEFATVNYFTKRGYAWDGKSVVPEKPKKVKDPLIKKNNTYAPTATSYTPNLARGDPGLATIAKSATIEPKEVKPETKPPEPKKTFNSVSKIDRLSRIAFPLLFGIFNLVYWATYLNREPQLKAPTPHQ
T2 sequence (P18507 whole entry): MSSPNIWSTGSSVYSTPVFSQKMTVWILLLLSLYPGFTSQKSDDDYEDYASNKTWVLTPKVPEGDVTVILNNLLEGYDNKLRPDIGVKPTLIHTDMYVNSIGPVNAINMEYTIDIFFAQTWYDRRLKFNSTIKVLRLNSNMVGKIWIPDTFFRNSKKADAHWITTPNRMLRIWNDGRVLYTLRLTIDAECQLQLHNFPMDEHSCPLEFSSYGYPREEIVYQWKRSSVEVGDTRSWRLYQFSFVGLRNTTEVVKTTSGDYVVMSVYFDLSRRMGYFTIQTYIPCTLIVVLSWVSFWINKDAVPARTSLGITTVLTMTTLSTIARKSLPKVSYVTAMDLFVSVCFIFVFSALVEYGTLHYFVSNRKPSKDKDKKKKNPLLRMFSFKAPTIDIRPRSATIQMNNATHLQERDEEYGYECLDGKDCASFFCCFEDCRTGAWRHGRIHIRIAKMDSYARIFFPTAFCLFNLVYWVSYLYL
T2 sequence (P28472 whole entry): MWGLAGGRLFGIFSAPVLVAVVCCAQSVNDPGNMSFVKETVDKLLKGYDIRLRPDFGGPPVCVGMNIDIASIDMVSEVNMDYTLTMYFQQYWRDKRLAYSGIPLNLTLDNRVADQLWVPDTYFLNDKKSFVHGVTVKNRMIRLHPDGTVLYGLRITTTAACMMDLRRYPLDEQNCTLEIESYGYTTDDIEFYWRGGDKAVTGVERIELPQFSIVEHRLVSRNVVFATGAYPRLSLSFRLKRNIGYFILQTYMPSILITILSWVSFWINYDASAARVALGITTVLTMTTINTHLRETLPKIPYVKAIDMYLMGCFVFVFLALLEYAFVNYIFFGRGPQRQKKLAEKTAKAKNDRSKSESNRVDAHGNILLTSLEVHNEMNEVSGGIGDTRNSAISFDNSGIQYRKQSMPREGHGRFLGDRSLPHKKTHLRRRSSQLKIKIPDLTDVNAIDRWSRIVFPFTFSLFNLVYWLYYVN
Summary of the method: (§1)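 Displacement of [3H]Ro 15-1788 binding from harvested L(tk-) cells stably expressing human recombinant GABA-A receptors with β3 and γ2 subunits plus α1, α2, α3 or α5. […] Ki given as geometric mean ± SEM of three independent determinations.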

[4] = molecular target: T3, GABA-A receptor; alpha-2/beta-3/gamma-2 (Homo sapiens, UniProt P18507+P28472+P47869); assay: Binding affinity to human gamma-amino butyric-acid A receptor alpha-2-beta-3-gamma-2, using a [3H]-Ro- 15-1788 radioligand; type: protein-complex assay; summary of the method: as §1
T3 sequence (P18507 whole entry): T2 sequence (P18507 whole entry)
T3 sequence (P28472 whole entry): T2 sequence (P28472 whole entry)
T3 sequence (P47869 whole entry): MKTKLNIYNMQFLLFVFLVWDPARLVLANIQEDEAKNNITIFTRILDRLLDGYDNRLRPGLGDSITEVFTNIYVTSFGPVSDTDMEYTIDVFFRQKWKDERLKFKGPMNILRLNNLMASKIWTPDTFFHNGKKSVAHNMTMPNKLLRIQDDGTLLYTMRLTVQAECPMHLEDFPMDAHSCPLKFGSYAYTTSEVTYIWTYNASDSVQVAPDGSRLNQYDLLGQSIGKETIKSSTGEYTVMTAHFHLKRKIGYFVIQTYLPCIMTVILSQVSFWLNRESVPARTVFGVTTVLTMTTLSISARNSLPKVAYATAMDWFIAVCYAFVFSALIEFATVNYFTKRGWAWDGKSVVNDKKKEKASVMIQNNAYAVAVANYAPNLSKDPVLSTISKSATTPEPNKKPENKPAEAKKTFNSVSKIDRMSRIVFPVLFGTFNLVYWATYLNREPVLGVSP

[5] = molecular target: T4, GABA-A receptor; alpha-3/beta-3/gamma-2 (Homo sapiens, UniProt P18507+P28472+P34903); assay: Binding affinity to human gamma-amino butyric-acid A receptor alpha-3-beta-3-gamma-2, using a [3H]-Ro- 15-1788 radioligand; type: protein-complex assay; summary of the method: as §1
T4 sequence (P18507 whole entry): T2 sequence (P18507 whole entry)
T4 sequence (P28472 whole entry): T2 sequence (P28472 whole entry)
T4 sequence (P34903 whole entry): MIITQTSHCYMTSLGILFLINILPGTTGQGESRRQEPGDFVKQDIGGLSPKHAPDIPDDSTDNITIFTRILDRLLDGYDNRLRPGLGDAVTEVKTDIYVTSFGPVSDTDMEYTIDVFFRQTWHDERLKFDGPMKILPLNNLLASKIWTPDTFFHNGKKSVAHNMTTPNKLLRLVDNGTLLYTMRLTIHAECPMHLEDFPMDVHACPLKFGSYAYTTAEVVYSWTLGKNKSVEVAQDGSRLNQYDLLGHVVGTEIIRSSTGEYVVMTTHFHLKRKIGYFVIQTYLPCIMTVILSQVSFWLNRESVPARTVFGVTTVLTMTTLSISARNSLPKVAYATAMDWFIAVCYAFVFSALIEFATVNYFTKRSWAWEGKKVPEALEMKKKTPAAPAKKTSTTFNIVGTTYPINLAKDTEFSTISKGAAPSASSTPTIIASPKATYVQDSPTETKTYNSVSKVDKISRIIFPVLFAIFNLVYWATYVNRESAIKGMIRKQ

[6] = molecular target: T5, GABA-A receptor; alpha-5/beta-3/gamma-2 (Homo sapiens, UniProt P18507+P28472+P31644); assay: Binding affinity to human GABA A alpha-5-beta-3-gamma-2 receptor, using a [3H]-Ro- 15-1788 radioligand; type: protein-complex assay; summary of the method: as §1
T5 sequence (P18507 whole entry): T2 sequence (P18507 whole entry)
T5 sequence (P28472 whole entry): T2 sequence (P28472 whole entry)
T5 sequence (P31644 whole entry): T1 sequence (whole entry)

| SMILES | Selectivity [1] | Efficacy [2] | pKi [3] | pKi [4] | pKi [5] | pKi [6] |
| --- | --- | --- | --- | --- | --- | --- |
| CC1(C)CC(=O)c2c(SCCO)sc(-c3ccccn3)c2C1 | 20 | -39 |  |  |  |  |
| CNc1sc(-c2cc[nH]n2)c2c1C(=O)CC(C)(C)C2 | > 2 |  | < 6.52 | < 6.52 | < 6.52 | 6.88 |
| CC(C)Sc1sc(-c2cc[nH]n2)c2c1C(=O)CC(C)(C)C2 | 6 |  |  |  |  |  |
| CC1(C)CC(=O)c2c(SCCCO)sc(-c3cc[nH]n3)c2C1 | 13 |  | 7.22 | 7.34 | 7.30 | 8.33 |
| CSc1sc(-c2cccnc2)c2c1C(=O)CC(C)(C)C2 | 28 | -40 |  |  |  |  |
| CC1(C)CC(=O)c2c(NCCO)sc(-c3cc[nH]n3)c2C1 | > 4 |  | < 6.52 | < 6.52 | < 6.52 | 7.11 |
| CSc1sc(-c2ccccn2)c2c1C(=O)CC(C)(C)C2 | 26 | -31 |  |  |  |  |
| CSc1sc(-c2nc(C)no2)c2c1C(=O)CC(C)(C)C2 | > 8 |  | < 6.52 | < 6.52 | 6.73 | 7.43 |
| CSc1sc(-c2ccncc2)c2c1C(=O)CC(C)(C)C2 | 19 | -20 |  |  |  |  |
| CSc1sc(-c2cncs2)c2c1C(=O)CC(C)(C)C2 | 12 |  | 6.76 | 6.79 | 6.80 | 7.82 |
| CC1(C)CC(=O)c2c(SC(C)(C)C)sc(-c3cc[nH]n3)c2C1 | > 2 |  | < 6.52 | < 6.52 | < 6.52 | 6.77 |
| CC1(C)CC(=O)c2csc(-c3cc[nH]n3)c2C1 |  |  | < 6.52 | < 6.52 | < 6.52 | < 6.52 |
| CCCSc1sc(-c2cc[nH]n2)c2c1C(=O)CC(C)(C)C2 | 9 |  | 7.66 | 7.55 | 7.39 | 8.34 |
| CCSc1sc(-c2cc[nH]n2)c2c1C(=O)CC(C)(C)C2 | 10 |  |  |  |  |  |
| CC1(C)CC(=O)c2c(Sc3cccs3)sc(-c3cc[nH]n3)c2C1 | 8 |  | 8.00 | 8.12 | 7.74 | 8.62 |
| CSc1sc(-c2ncn(C)n2)c2c1C(=O)CC(C)(C)C2 | 14 |  | 6.57 | 7.31 | 6.99 | 7.72 |
| CC(C)Oc1sc(-c2cc[nH]n2)c2c1C(=O)CC(C)(C)C2 | 18 |  | 6.92 | 6.74 | 7.16 | 7.82 |
| CCCCSc1sc(-c2cc[nH]n2)c2c1C(=O)CC(C)(C)C2 | 10 |  | 7.24 | 6.74 | 6.74 | 7.74 |
| COc1sc(-c2cc[nH]n2)c2c1C(=O)CC(C)(C)C2 | > 5 |  | < 6.52 | < 6.52 | < 6.52 | 7.17 |
| CC1(C)CC(=O)c2c(SCCO)sc(-c3cc[nH]n3)c2C1 | 11 |  |  |  |  |  |
| CCc1sc(-c2cc[nH]n2)c2c1C(=O)CC(C)(C)C2 | 22 |  | 6.68 | 6.79 | 6.62 | 7.96 |
| CSc1sc(-c2ccccc2)c2c1C(=O)CC(C)(C)C2 |  |  | < 6.52 | < 6.52 | < 6.52 | < 6.52 |
| CSc1sc(-c2ccc[nH]2)c2c1C(=O)CC(C)(C)C2 | > 4 |  | < 6.52 | < 6.52 | < 6.52 | 7.07 |
